Measured values taken from PubChem BioAssay.
Calls of active or inactive are those of the source.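 The calls were made as follows, unless noted: active = compounds giving at least 50% inhibition in the cell-based MKP-3 phosphatase rescue imaging test; inactive = the rest.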

Key:
[1] = inhibitors of TNFa-induced NFkB p65 translocation, primary screen, imaging, HUVEC, MLSMR starter and 10KST1 sets (AID 438;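 active = inhibition above 20% together with a positive visual image hit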;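 also: compound added about 3h40 before a 20 min TNFalpha stimulation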;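 as to inhibition: signal is the nuclear over cytoplasmic p65 intensity ratio per well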); settings: HUVEC TNFa-induced p65 nuclear translocation; cell count: measured here: nuclei count (cytotoxicity indicator), at 2.08 µM unless noted; inhibition: at 2 µM, stronger effect = higher value unless noted
[2] = endothelial E-selectin expression blockers – imaging, HUVEC, immunofluorescence, MLSMR starter and 10KST1 sets, primary screen (AID 487;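 active = visually confirmed hit in the image check and inhibition above 20%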;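 as to inhibition: signal is fraction of cell area covered by stained E-selectin grains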;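 as to nuclei count: 100% = median nuclei count of all wells on the same plate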); settings: HUVEC TNFalpha-induced E-selectin immunofluorescence imaging, at 2 µM; inhibition: stronger effect = higher value; nuclei count: measured here: cell number, toxicity
[3] = Primary imaging screen for DUSP6 inhibitors that restore phospho-Erk in transfected HeLa cells, chemical complementation (AID 609); settings: HeLa MKP-3 transfected, phospho-Erk imaging KS statistic, at 10 µM;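 as to inhibition: phospho-Erk level distribution per well compared with pooled transfected vehicle control wells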
[4] = biological target: Dual specificity protein phosphatase 6 (Homo sapiens) (UniProt Q16828); assay: as above; settings: HeLa MKP-3 transfected, phospho-Erk imaging KS statistic, at 10 µM, stronger effect = higher value
Chain of Dual specificity protein phosphatase 6 (Homo sapiens) (Q16828 whole entry, looked up): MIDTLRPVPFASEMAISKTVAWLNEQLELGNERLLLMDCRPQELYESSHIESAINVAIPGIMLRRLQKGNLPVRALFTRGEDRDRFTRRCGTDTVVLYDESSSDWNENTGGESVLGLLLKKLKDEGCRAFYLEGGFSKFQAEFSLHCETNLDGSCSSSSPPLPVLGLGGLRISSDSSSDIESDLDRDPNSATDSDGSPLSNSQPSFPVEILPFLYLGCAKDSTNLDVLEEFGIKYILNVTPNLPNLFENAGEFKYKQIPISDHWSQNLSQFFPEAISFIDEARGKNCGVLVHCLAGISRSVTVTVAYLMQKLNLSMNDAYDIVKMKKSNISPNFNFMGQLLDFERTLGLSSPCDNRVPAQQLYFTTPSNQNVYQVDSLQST

[5] = biological target: Voltage-gated potassium channel subunit beta-2 (Rattus norvegicus) (UniProt P62483); assay: inhibitors of rat Kvbeta2 reductase activity – biochemical, NADPH fluorescence, primary screen (AID 622;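 active = fluorescence slope higher than the sample average by over 3 SD, cut at about -0.22 in these data, passing the limit was not always enough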;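 also: slope of raw intensity against log time taken from 70 to 1610 s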); settings: recombinant KvBeta, 4-cyanobenzaldehyde reduction, at 10 µM, stronger effect = higher value
Chain of Voltage-gated potassium channel subunit beta-2 (Rattus norvegicus) (P62483 whole entry, looked up): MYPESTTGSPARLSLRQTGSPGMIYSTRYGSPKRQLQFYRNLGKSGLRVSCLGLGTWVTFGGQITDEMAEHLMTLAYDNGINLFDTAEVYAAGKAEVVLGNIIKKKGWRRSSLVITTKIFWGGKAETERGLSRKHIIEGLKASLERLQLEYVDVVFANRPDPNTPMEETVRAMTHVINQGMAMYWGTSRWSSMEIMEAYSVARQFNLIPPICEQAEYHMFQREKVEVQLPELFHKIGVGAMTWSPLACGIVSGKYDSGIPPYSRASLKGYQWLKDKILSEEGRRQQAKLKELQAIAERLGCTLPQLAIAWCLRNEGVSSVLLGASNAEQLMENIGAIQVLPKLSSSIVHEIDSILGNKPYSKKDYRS

[6] = biological target: Voltage-gated potassium channel subunit beta-2 (Rattus norvegicus) (UniProt P62483); assay: enhancers of rat Kvbeta2 NADPH turnover – biochemical, NADPH fluorescence, primary screen (AID 623;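 active = NADPH fluorescence slope more negative than the mean of all samples by about 3 SD, 99.7% confidence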;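 also: fluorescence intensity change per second fitted from 20 to 320 s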); settings: Recombinant KvBeta, NADPH fluorescence decrease slope, 10 min; at 10 µM; stronger effect = lower value
[7] = biological target: Alpha-2C adrenergic receptor (Homo sapiens) (UniProt P18825); assay: compounds altering alpha2C-coupled GIRK flux – cell-based, HEK293 alpha2C/GIRK1/2, thallium flux, primary screen (AID 624;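 active = fluorescence slope after compound addition differing from the mean of all screened samples at 99.7% confidence, in either direction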;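 also: slope of fluorescence ratio to pre-addition baseline per second over 15 to 24 s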); settings: thallium flux BTC fluorescence, at 10 µM, actives lie on both sides
Chain of Alpha-2C adrenergic receptor (Homo sapiens) (P18825 whole entry, looked up): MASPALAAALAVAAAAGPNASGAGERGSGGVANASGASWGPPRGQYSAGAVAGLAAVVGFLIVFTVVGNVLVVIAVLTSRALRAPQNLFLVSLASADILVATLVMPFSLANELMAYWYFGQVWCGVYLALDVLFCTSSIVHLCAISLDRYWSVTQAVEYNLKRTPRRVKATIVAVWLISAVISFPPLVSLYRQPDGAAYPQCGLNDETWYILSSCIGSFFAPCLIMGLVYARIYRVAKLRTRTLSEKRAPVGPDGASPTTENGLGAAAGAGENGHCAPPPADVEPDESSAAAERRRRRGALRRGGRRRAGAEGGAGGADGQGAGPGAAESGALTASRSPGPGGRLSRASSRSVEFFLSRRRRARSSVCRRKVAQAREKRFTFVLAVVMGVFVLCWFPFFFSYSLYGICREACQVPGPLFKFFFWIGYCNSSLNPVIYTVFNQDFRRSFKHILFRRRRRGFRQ

[8] = inhibitors of larval lipid processing in zebrafish, primary screen, whole organism, PED6 fluorescence, gall bladder and intestine (AID 686;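 active = a full or partial loss of lipid-probe fluorescence in the fish gall bladder, intestine or both, judged by eye; inactive = no fluorescence loss, or compound toxic to the fish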;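 also: larvae 5 to 7 days old with five fish per well; signal comes from phospholipase A2 cleavage of quenched PED6 carried via bile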); settings: Zebrafish larvae PED6 lipid processing, fluorescence scoring
In short: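 Incubation: overnight exposure of larvae to compound plus PED6 / Test system: live zebrafish larvae aged 5-7 days, whole organism / Amount: 5 larvae per well / Read-out basis: visual per-well fluorescence inhibition score / Signal: visual fluorescence microscopy scoring of gall bladder, gut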

[9] = loss of swimming-algae plug formation – whole organism, Chlamydomonas reinhardtii, WT vs cilia-less mutant, absorbance, 96-well, primary screen (AID 463189;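 active = inhibition at or above 50% relative to wild type and mutant plate controls; inactive = inhibition below 50%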;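 also: 0% = wild type cc124 cells in DMSO and 100% = ciliumless bld1 mutant cells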); settings: Chlamydomonas reinhardtii gravitaxis, OD600 absorbance, 2 days; at 10 µM; stronger effect = higher value
[10] = measured here: cell density z-score
[11] = measured here: nuclear c-Myc green intensity z-score
[12] = measured here: nuclear pErk red intensity z-score, stronger effect = higher value

Compound | cell count [1] | inhibition [1] | inhibition [2] | nuclei count [2] [%] | z-score [3, 10] | z-score [3, 11] | z-score [3, 12] | inhibition [4] | fluorescence slope [5] | NADPH fluorescence slope [6] | slope [7] | outcome [8] | inhibition [9]
COC(=O)C(O)(c1c[nH]c2ccccc12)C(F)(F)F (centres undefined) | 466 | -0.7% (inactive) | -19.2% (inactive) | 112 | 0.726 | 0.429 | -1.12 | -5.26% (inactive) | -0.373 (inactive) | 1.2e-05 (inactive) | 0.00556 (inactive) | inactive | -11.1% (inactive)
CCCCCCn1c(O)c(C=NCCN2CCCCC2)c(=O)[nH]c1=O | 667 | -17.9% (inactive) | -47.5% (inactive) | 141 | 0.204 | -1.24 | -1.39 | 12.7% (inactive) | -0.423 (inactive) | -2.4e-06 (inactive) | 0.00602 (inactive) | inactive | 12.8% (inactive)
CCOCCN1CCC(OC(C)=O)C(C)C1 (centres undefined) | 461 | -0.9% (inactive) | -83.1% (inactive) | 115 | -0.179 | -1.35 | -0.74 | -6.86% (inactive) | -0.51 (inactive) | -0.000103 (inactive) | 0.00675 (inactive) | inactive | -15.8% (inactive)
O=c1[nH]c(=O)n(Cc2ccco2)c(O)c1C=NCc1ccc2c(c1)OCO2 | 562 | -4.8% (inactive) | 50.7% (inactive) | 148 | -1.72 | -1.79 | -0.396 | -8.76% (inactive) | -0.254 (inactive) | -1.2e-06 (inactive) | 0.00624 (inactive) | inactive | 18.3% (inactive)
CN1CCc2nc(SCC(=O)OC(C)(C)C)c(C#N)cc2C1 | 606 | -21.6% (inactive) | -56.3% (inactive) | 178 | -1.57 | -0.211 | 0.501 | 16% (inactive) | -0.316 (inactive) | -4.7e-05 (inactive) | 0.00437 (inactive) | inactive | 102% (active)
COCC(C)OC(=O)c1c(N)n(Cc2ccco2)c2nc3ccccc3nc12 (centres undefined) | 433 | -9.3% (inactive) | -115% (inactive) | 147 | -0.578 | 0.931 | -0.00965 | -11.9% (inactive) | -0.0512 (inactive) | -2.8e-07 (inactive) | 0.0047 (inactive) | inactive | 7.25% (inactive)
O=c1[nH]c2ccccc2c(=O)n1-c1cccc(Cl)c1 | 545 | -5.4% (inactive) | 40% (inactive) | 129 | -1.11 | 2.35 | 0.728 | -18.6% (inactive) | -0.461 (inactive) | -7e-06 (inactive) | 0.00622 (inactive) | inactive | 11.1% (inactive)
OC(Cc1ccccc1)(c1ccccc1)C1CN2CCC1CC2 (centres undefined) | 556 | -8.4% (inactive) | -124% (inactive) | 130 | 0.0962 | 1.34 | 0.286 | 1.98% (inactive) | -0.512 (inactive) | -2.1e-05 (inactive) | 0.00546 (inactive) | inactive | 0.812% (inactive)
O=c1[nH]c(=O)n(C2CCCCC2)c(O)c1C=NCCCn1ccnc1 | 684 | -20.4% (inactive) | -84.3% (inactive) | 153 | 1.04 | -1.34 | -0.814 | 6.04% (inactive) | -0.428 (inactive) | 6.8e-06 (inactive) | 0.00637 (inactive) | inactive | 0.521% (inactive)
CC(=O)OC1(Cc2ccccc2)CN2CCC1c1ccccc12 (centres undefined) | 574 | -15.2% (inactive) | -118% (inactive) | 130 | 0.311 | -0.615 | 0.994 | -9.91% (inactive) | -0.516 (inactive) | -4e-05 (inactive) | 0.00421 (inactive) | inactive | 14.3% (inactive)
C/C(Cl)=C/CC1(CN2CCCC2=O)C(=O)NC(=O)NC1=O | 584 | -2.5% (inactive) | -26.8% (inactive) | 102 | -1.18 | 1.93 | 0.656 | -3.98% (inactive) | -0.484 (inactive) | -0.000274 (inactive) | 0.00947 (inactive) | inactive | -13.6% (inactive)
CC1(C)CC(n2[nH]c(=O)c3c2NC(=O)CSC3c2ccccc2)CCO1 (centres undefined) | 532 | 10.5% (inactive) | -152% (inactive) | 128 | -0.163 | 0.684 | -0.467 | 1.75% (inactive) | -0.501 (inactive) | -2.3e-05 (inactive) | 0.00596 (inactive) | inactive | -16.8% (inactive)
CC(=O)OC1N=C(c2ccccc2)c2ccccc2NC1=O (centres undefined) | 428 | -3.5% (inactive) | 14.8% (inactive) | 88.8 | 0.0297 | -1.27 | -0.528 | 6.04% (inactive) | -0.509 (inactive) | -5.2e-06 (inactive) | 0.00675 (inactive) | inactive | 12.3% (inactive)
C=CCn1c(O)c(C=Nc2ccc(N(CC)CC)cc2)c(=O)[nH]c1=O | 321 | 4.1% (inactive) | -65.7% (inactive) | 88.8 | -1.25 | 0.816 | -0.799 | -1.75% (inactive) | -0.321 (inactive) | -6.9e-05 (inactive) | 0.00606 (inactive) | inactive | 25.3% (inactive)
COc1cccc(-n2c(O)c(C=NCCN3CCOCC3)c(=O)[nH]c2=O)c1 | 512 | -1.1% (inactive) | -10.1% (inactive) | 92.8 | -1.1 | 2.1 | 0.315 | -5.26% (inactive) | -0.386 (inactive) | -1.1e-05 (inactive) | 0.00613 (inactive) | inactive | -13% (inactive)
CN1CC=C2C(C#N)=C(N)C(C#N)(C#N)C(c3ccncc3)C2C1 (centres undefined) | 568 | -17% (inactive) | 30.3% (inactive) | 179 | -0.865 | 3.38 | -0.482 | 67.6% (inactive) | -0.392 (inactive) | -5.3e-05 (inactive) | 0.00203 (inactive) | inactive | 11.3% (inactive)
CC(C)Cc1[nH]c(=O)c(C#N)c2c1CCC2 | 490 | 8.7% (inactive) | -51.3% (inactive) | 119 | 0.582 | 0.998 | -0.369 | -1.75% (inactive) | -0.439 (inactive) | -4.3e-06 (inactive) | 0.00495 (inactive) | inactive | 20.8% (inactive)
CCCCOCCCn1c(N)c(C(=O)OC(C)COC)c2nc3ccccc3nc21 (centres undefined) | 572 | -16.3% (inactive) | -75.8% (inactive) | 146 | 0.315 | -0.916 | -1.54 | 11.9% (inactive) | -0.0435 (inactive) | -1e-05 (inactive) | 0.00527 (inactive) | inactive | 21% (inactive)
